In the library only some 1.5% were active in any assay of this set; here they are far more common.
SIRT5 inh: SIRT5 desuccinylase inhibitors, primary screen, biochemical, fluorescence imaging, single point, set 5; NAD-dependent protein deacylase sirtuin-5, mitochondrial (Homo sapiens), Q9NXA8; Purified SirT5, succinyl-peptide AMC, trypsin-coupled fluorescence; inhibition, % at 15 µM; actives 1.1% (n = 330,000); in the data active = inhibition above about 15%
INS-1E GSIS act: GLuc luminescence reporter in INS-1E cells, primary screen for activators of glucose-dependent secretion of insulin; INS-1E GLuc reporter insulin secretion, 2-3 h; activation, % at 16.6 µM; actives 0.61% (n = 370,000); AID 743287, 2014;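 active = lowest replicate activation of at least 40%, so every replicate reaches that level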
PDI turbidity: inhibitors of human PDI, primary screen, biochemical, turbidity, single point, plate reader; PDI insulin aggregation turbidity, A650, 90 min; inhibition, % at 10 µM; actives 0.052% (n = 350,000); AID 588391, 2011; Protein disulfide-isomerase (Homo sapiens), P07237;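 active = mean inhibition across replicates of 30% or more, whatever share of single replicates reach that level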
Target sequence (P07237 whole entry, looked up): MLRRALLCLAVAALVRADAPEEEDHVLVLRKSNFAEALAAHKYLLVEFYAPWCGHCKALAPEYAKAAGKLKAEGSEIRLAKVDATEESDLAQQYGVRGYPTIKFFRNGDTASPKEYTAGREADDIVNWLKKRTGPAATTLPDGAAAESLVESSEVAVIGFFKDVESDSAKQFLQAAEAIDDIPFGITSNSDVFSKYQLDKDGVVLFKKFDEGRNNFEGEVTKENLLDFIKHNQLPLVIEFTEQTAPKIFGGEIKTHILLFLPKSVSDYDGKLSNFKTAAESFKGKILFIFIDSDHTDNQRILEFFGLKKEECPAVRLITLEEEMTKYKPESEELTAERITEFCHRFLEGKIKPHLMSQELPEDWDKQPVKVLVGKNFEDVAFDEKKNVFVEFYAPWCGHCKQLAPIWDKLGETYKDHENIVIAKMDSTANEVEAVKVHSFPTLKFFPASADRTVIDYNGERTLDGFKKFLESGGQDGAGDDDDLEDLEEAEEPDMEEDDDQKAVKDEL
S100A4 inh HTS: inhibitors of S100A4-myosin IIA peptide binding, primary screen, biochemical, fluorescence polarization, TAMRA-MyoIIA peptide; Protein S100-A4 (Homo sapiens), P26447; actives 0.14% (n = 360,000); AID 652163, 2013; inhibition, % at 10.7 µM;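 active = mean inhibition of at least 70% across replicates, with every replicate also reaching that level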
Target sequence (P26447 whole entry, looked up): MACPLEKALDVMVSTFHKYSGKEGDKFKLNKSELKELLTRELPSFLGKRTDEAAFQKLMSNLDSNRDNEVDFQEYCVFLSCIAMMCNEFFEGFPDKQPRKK
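Test system: S100A4 monomer protein; Medium: HEPES pH 7.2 with CaCl2, KCl, NaCl, DTT, Triton; Probe or stimulus: TAMRA-labelled myosin IIA heavy-chain peptide probe, 5 nM; Doses: one dose per compound; Times: polarization read 5 min after assay mix addition, stable 5–60 min; Benchmarks: neutral control DMSO, positive control TFP.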
ERp5 inh: inhibitors of ERp5-driven insulin aggregation, primary screen, biochemical, turbidity, absorbance 650 nm, single point. Protein disulfide-isomerase A6 (Homo sapiens), Q15084. 90 min. inhibition, % at 9.99 µM. actives 0.05% (n = 350,000). AID 651711, 2012;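 active = mean replicate inhibition above about 25%, with every replicate also reaching it, limit read from the data, passing the limit was not always enough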
Each line names hits and unclear results; the compound was inactive in the other large screens.

CCCNC(=O)C[C@@H]1CC[C@H]2[C@@H](COC[C@@H](O)CN2C(=O)Nc2ccc3c(c2)OCO3)O1	none (no result: PDI turbidity)
COc1ccccc1Cc1c(-c2cccc(Br)c2)nc2c(C)cc(Br)cn12	SIRT5 inh 19.5 (no result: PDI turbidity)
N#Cc1sc2nc(N3CCCCC3)c3c(c2c1N)CCCC3	INS-1E GSIS act 141 (no result: SIRT5 inh, S100A4 inh HTS, ERp5 inh)
O=C(c1cc2nc(-c3ccccc3)cc(C(F)(F)F)n2n1)N1CCCC1	SIRT5 inh 21
O=C(O)[C@@H]1[C@@H](CO)[C@@H]2Cn3c(ccc(-c4ccc(F)cc4)c3=O)[C@@H]2N1CCc1ccccc1	none (no result: PDI turbidity)
COc1ccc(N2CCN(C(=O)CN(C)S(=O)(=O)c3cc(C)ccc3OC)CC2)cc1	SIRT5 inh 19
CO[C@@H]1CN(C)C(=O)c2cc(NC(=O)C3CCC3)ccc2OC[C@@H](C)N(Cc2nccs2)C[C@@H]1C	none (no result: PDI turbidity)
C/C=C/c1ccc2c(c1)O[C@H](CN(C)CC1CC1)[C@H](C)CN([C@H](C)CO)S2(=O)=O	none (no result: SIRT5 inh, PDI turbidity, S100A4 inh HTS, ERp5 inh)
C[C@@H]1CN([C@H](C)CO)S(=O)(=O)c2ccc(Br)cc2O[C@@H]1CN(C)Cc1ccncc1	none (no result: PDI turbidity)
O=C(C[C@@H]1C=C[C@@H](NC(=O)NC2CCCCC2)[C@@H](CO)O1)NCc1ccc(F)cc1	none (no result: PDI turbidity)
CC(=O)Nc1nc(NCc2ccccc2Cl)n(-c2ccccc2)n1	INS-1E GSIS act 77
Cc1ccc(S(=O)(=O)Nc2ccc3c(c2)CC(=O)N([C@H](C)CO)C[C@H](C)[C@@H](CN(C)CC2CCCCC2)O3)cc1	SIRT5 inh 19 (no result: PDI turbidity)
CN1CCN(C(=O)CN(Cc2ccccc2)S(C)(=O)=O)CC1	none (no result: SIRT5 inh, S100A4 inh HTS, ERp5 inh)
C[C@H](CO)N1C[C@H](C)[C@H](CN(C)Cc2ccc3c(c2)OCO3)Oc2ccc(NS(=O)(=O)c3ccccc3)cc2C1=O	none (no result: SIRT5 inh, PDI turbidity)
O=C(C[C@H]1C[C@@H]2c3cc(NC(=O)c4cccnc4)ccc3O[C@@H]2[C@@H](CO)O1)NCc1ccc(Oc2ccccc2)cc1	none (no result: PDI turbidity)
CCOC(=O)c1c(-c2ccc(OC)cc2)csc1NC(=O)CCN1CCOCC1	none
O=C(c1ccccc1F)N1C[C@@H]2[C@H](c3ccccc31)[C@H](CO)N2C(=O)c1ccc(F)cc1	none (no result: PDI turbidity)
C[C@H]1CN([C@@H](C)CO)C(=O)c2cccc(NC(=O)c3ccc(-c4nccs4)cc3)c2O[C@H]1CN(C)Cc1ccc(C(F)(F)F)cc1	SIRT5 inh 17 (no result: PDI turbidity)
O=C1c2cccc([N+](=O)[O-])c2C(=O)N1c1cccnc1	SIRT5 inh 20
Cc1ccsc1C(=O)NNC(=O)CCN1CCN(c2ccccc2)CC1	SIRT5 inh 19
COc1cc(/C=N/NC(=O)C(C)n2nnc3ccccc32)ccc1O (stereo not drawn)	INS-1E GSIS act 53 (no result: SIRT5 inh, S100A4 inh HTS, ERp5 inh)
CCOc1ccc(CCNC(=O)COC(=O)COc2cc(C)cc(C)c2)cc1OCC	INS-1E GSIS act 45
CNC[C@H](CC1CCCCC1)NC[C@H](Cc1ccccc1)NCCC12CC3CC(CC(C3)C1)C2	INS-1E GSIS act 649 (no result: SIRT5 inh)
COc1cccc(NC(=O)Nc2ccc3c(c2)C(=O)N(C)[C@@H]2CC[C@H](CC(=O)NCCc4ccccc4)O[C@@H]2CO3)c1	none (no result: SIRT5 inh, PDI turbidity, S100A4 inh HTS, ERp5 inh)
COc1ccccc1NC(=O)N[C@@H]1CC[C@H](CC(=O)N[C@@H](C)c2ccccc2)O[C@H]1CO	none (no result: PDI turbidity)
C/C(=N\Nc1ccc(Cl)c(C(=O)O)c1)c1ccc[nH]1	SIRT5 inh 24
N#Cc1c(SCC(=O)Nc2nc3ccccc3s2)sc2c(O)cc(=O)[nH]c12	none (no result: INS-1E GSIS act)
Cc1ccc(S(=O)(=O)Nc2ccc3c(c2)C(=O)N([C@@H](C)CO)C[C@@H](C)[C@@H](CN(C)Cc2ccc(Cl)c(Cl)c2)OCCCC[C@@H](C)O3)cc1	SIRT5 inh 17, S100A4 inh HTS inconclusive (no result: PDI turbidity)
C[C@H](CO)N1C[C@H](C)[C@H](CN(C)C(=O)CC2CC2)Oc2cc(C#CC(C)(C)O)ccc2S1(=O)=O	SIRT5 inh 18 (no result: PDI turbidity)
COc1ccc(NC(=O)N(C)C[C@@H]2OCCCC[C@@H](C)Oc3ccc(NC(=O)Nc4ccc5c(c4)OCO5)cc3C(=O)N([C@H](C)CO)C[C@H]2C)cc1	SIRT5 inh 15 (no result: PDI turbidity)
O=C(C[C@@H]1C=C[C@@H](NC(=O)c2cccc(F)c2)[C@H](CO)O1)NCc1ccccc1	none (no result: PDI turbidity)
CCOc1ccc(/C=C/C(=O)c2ccc(-c3ccccc3)cc2)cc1	INS-1E GSIS act 47 (no result: SIRT5 inh, S100A4 inh HTS, ERp5 inh)
CCCn1c(CN2CCN(C(=O)OCC)CC2)nc2cc(NC(C)=O)ccc21	SIRT5 inh 17
Cc1c(C)n(C)c2ccc(C(=O)NCCN3CCOCC3)cc12	SIRT5 inh 34
COc1ccc(C=C2SC(=S)N(CCCC(=O)Nc3ccc(C(=O)O)c(O)c3)C2=O)cc1OC	SIRT5 inh 53
CCCN1CCN(C(=O)c2ccc3nc(CC)c(CC)nc3c2)CC1	SIRT5 inh 20
COc1ccc(CN(C)C[C@H]2OCCCC[C@H](C)Oc3ccc(NC(=O)Cc4ccccc4)cc3C(=O)N([C@H](C)CO)C[C@@H]2C)cc1	none (no result: SIRT5 inh, PDI turbidity, S100A4 inh HTS, ERp5 inh)
COc1cc(N)c(C(O)c2nccc3cc(OC)c(OC)cc23)cc1OC (stereo not drawn)	none
C[C@H](CO)N1C[C@H](C)[C@@H](CN(C)CC2CC2)Oc2c(NC(=O)Cc3ccccc3)cccc2C1=O	SIRT5 inh 25
CC(=O)Nc1ccc(NC(=O)C(C)OC(=O)CCCN=C2NS(=O)(=O)c3ccccc32)cc1 (stereo not drawn)	S100A4 inh HTS 136
CC(Sc1nc(-c2ccc(F)cc2)cs1)C(=O)N1c2ccccc2CC1C (stereo not drawn)	SIRT5 inh 26
CO[C@@H]1CN(C)C(=O)c2ccc(NC(=O)CC(F)(F)F)cc2OC[C@H](C)NC[C@H]1C	none (no result: PDI turbidity)
C[C@@H]1CN([C@H](C)CO)C(=O)Cc2cc(NS(=O)(=O)c3ccc(Cl)cc3)ccc2O[C@@H]1CN(C)CC1CCCCC1	none (no result: SIRT5 inh, PDI turbidity)

Source: PubChem
